Consider one compound from ChEMBL document CHEMBL2040721, “Potent direct inhibitors of factor Xa based on the tetrahydroisoquinoline scaffold” (Eur J Med Chem, 2012).

In general, IC50 refers to the concentration that inhibits the measured activity by half. Low values mean higher potency, high ones lower potency.

One test addresses Coagulation factor X (Homo sapiens, UniProt P00742). Description: Inhibition of human factor 10a using chromogenic spectrozyme F10a as substrate after 10 mins by spectrophotometry. In outline: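 Human plasma FXa pre-incubated 10 min at 37 °C with inhibitor (twelve concentrations, 0.015–500 μM in well) in pH 7.4 buffer, then Spectrozyme FXa added. Initial rate of A405 rise gives residual activity relative to no-inhibitor control. Duplicate or triplicate; logistic fit gives IC50, efficacy and Hill slope. Organic solvent held constant, <2.5% v/v.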

For the next test, the target named is Prothrombin (Homo sapiens, UniProt P00734). In words: Inhibition of human factor 2a using chromogenic spectrozyme TH as substrate after 10 mins by spectrophotometry.
The next test addresses T1, Coagulation factor VII (Homo sapiens, UniProt P08709).
T1 sequence (P08709 whole entry): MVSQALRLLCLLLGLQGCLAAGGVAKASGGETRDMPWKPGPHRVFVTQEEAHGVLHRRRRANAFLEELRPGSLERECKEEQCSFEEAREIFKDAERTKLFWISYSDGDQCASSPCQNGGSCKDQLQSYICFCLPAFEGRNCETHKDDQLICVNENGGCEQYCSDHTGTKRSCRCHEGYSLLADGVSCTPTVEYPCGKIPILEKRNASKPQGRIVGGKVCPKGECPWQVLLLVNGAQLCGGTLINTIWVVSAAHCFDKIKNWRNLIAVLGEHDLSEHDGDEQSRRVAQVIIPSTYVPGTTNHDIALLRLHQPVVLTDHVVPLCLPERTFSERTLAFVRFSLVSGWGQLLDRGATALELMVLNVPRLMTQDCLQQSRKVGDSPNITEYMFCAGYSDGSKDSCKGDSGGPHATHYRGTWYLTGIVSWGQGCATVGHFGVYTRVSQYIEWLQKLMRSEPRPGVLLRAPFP
Description: Inhibition of human factor 7a using chromogenic spectrozyme 7a as substrate after 10 mins by spectrophotometry.

A further test concerns the target Coagulation factor IX (Homo sapiens, UniProt P00740). Description: Inhibition of human factor 9a using chromogenic spectrozyme 9a as substrate after 10 mins by spectrophotometry.
A further test has as its target Coagulation factor XI (Homo sapiens, UniProt P03951). In words: Inhibition of human factor 11a using chromogenic S2366 as substrate after 10 mins by spectrophotometry.
The target in the next test is T2, Coagulation factor XII (Homo sapiens, UniProt P00748).
T2 sequence (P00748 whole entry): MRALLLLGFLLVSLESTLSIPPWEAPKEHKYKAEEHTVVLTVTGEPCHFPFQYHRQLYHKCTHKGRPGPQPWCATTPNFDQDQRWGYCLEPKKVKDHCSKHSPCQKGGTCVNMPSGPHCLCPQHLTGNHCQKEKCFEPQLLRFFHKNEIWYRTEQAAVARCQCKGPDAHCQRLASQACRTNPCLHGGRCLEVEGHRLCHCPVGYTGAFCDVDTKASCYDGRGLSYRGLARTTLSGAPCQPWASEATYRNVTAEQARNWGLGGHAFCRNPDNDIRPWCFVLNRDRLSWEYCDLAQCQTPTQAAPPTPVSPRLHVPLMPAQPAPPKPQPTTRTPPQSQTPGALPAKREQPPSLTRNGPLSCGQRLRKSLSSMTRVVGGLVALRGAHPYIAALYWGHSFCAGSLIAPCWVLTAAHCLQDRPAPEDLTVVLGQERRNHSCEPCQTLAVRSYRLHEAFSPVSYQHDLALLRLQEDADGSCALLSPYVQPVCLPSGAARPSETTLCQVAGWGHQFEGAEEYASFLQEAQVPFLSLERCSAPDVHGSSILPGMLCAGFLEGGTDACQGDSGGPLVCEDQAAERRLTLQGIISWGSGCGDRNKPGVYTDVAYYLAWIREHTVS
Description: Inhibition of factor 12a using chromogenic spectrozyme 12a as substrate after 10 mins by spectrophotometry.

A short description of test [1]: Inhibition of bovine trypsin using chromogenic S2222 as substrate after 10 mins by spectrophotometry. Details: species or system Bos taurus.
A further test concerns the target Chymotrypsinogen A (Bos taurus, UniProt P00766). In words: Inhibition of bovine alpha-chymotrypsin using chromogenic spectrozyme CTY as substrate after 10 mins by spectrophotometry.
The species entered for test [2] is Homo sapiens. Description: Selectivity index ratio of IC50 for human factor 2a to IC50 for human factor 10a.
The species entered for test [3] is Homo sapiens. In words: Selectivity index ratio of IC50 for human factor 7a to IC50 for human factor 10a.
Test [4] is filed under the species Homo sapiens. Description: Selectivity index ratio of IC50 for human factor 9a to IC50 for human factor 10a.
Test [5] is filed under the species Homo sapiens. Description: Selectivity index ratio of IC50 for human factor 11a to IC50 for human factor 10a.
Test [6] is filed under the species Homo sapiens. Description: Selectivity index ratio of IC50 for factor 12a to IC50 for human factor 10a.
The nature of test [7]: Selectivity index ratio of IC50 for bovine trypsin to IC50 for human factor10a.
Test [8] in a line: Selectivity index ratio of IC50 for bovine alpha-chymotrypsin to IC50 for human factor10a.
Test [9] concerns Plasma. Description: Anticoagulant activity in human plasma assessed as concentration required to double the activated […] time incubated for 4 mins prior to CaCl2-challenge by fibrometry. Format: functional.
Test [10] has as its system Plasma. In words: Anticoagulant activity in human plasma assessed as concentration required to double the prothrombin time incubated for 30 s prior to thromboplastin addition by fibrometry.

Chain of Coagulation factor X (P00742 41-179 limits assumed): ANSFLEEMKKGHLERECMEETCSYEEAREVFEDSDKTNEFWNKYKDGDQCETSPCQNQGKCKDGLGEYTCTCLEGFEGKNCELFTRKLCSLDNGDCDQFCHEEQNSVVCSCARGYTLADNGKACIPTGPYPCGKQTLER
Chain of Coagulation factor X (P00742 235-488 limits assumed): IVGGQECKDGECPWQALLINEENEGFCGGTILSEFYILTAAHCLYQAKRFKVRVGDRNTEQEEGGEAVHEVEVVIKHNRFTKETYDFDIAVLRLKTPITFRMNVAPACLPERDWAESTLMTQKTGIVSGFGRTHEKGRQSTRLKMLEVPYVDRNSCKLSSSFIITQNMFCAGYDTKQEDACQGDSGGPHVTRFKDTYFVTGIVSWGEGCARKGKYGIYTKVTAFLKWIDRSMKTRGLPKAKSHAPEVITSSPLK
Chain of Coagulation factor XI (P03951 19-387 limits assumed): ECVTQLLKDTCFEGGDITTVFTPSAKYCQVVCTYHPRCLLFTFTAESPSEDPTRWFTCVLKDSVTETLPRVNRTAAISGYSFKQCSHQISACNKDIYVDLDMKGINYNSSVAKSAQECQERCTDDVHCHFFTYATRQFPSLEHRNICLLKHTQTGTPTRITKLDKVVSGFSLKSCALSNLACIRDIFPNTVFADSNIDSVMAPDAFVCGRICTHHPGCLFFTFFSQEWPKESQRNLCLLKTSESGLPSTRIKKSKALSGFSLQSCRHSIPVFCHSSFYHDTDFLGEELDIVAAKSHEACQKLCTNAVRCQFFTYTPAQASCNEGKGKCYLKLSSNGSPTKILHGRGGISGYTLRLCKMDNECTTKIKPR
Chain of Coagulation factor XI (P03951 388-625 limits assumed): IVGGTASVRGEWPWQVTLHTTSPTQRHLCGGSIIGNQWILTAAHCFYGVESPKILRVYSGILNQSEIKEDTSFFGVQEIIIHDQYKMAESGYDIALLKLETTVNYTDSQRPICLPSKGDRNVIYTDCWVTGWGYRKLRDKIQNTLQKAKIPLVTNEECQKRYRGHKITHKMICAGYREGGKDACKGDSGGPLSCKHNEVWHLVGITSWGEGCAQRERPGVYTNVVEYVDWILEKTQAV
Chain of Coagulation factor IX (P00740 47-191 limits assumed): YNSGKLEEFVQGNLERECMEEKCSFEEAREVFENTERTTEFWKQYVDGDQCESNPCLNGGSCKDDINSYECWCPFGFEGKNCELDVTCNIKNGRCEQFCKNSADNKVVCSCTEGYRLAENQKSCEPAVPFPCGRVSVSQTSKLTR
Chain of Coagulation factor IX (P00740 227-461 limits assumed): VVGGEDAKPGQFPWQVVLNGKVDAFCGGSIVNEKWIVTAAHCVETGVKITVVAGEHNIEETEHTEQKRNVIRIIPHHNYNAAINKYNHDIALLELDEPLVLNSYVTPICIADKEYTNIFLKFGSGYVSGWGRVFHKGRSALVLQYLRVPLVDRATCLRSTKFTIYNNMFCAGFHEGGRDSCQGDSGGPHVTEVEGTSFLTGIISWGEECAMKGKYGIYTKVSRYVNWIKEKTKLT

Turning to `O=C(Nc1ccc(N2CCOCC2=O)cc1)[C@H]1Cc2ccccc2CN1C(=O)Cc1ccc(Cl)cc1`, the concentration for half-maximal inhibition (IC50) on Coagulation factor X is 270 nM; against Prothrombin, above 500 µM; against Coagulation factor VII, above 1 mM; against Coagulation factor IX, above 1 mM; against Coagulation factor XI, above 500 µM; against Coagulation factor XII, above 500 µM. For the same compound, the figures for the IC50 (in test [1]; against Chymotrypsinogen A) were above 100 µM and 75.3 µM, respectively. Besides, the Ratio IC50 in the test filed under Homo sapiens [2] was above 1850; in the test listed under Homo sapiens [3], above 3700; in the test listed under Homo sapiens [4], above 3700; in the test listed under Homo sapiens [5], above 1850; in the test listed under Homo sapiens [6], above 1850; in test [7] it was above 370. For the same compound, the Ratio IC50 in test [8] worked out at 279. The 2aPTT in the test on Plasma [9] is 20.2 µM. Further, the 2PT in the test on Plasma [10] is 17.1 µM.
